≈ marks a conversion by molar mass, not a printed value.
What was measured:
[1] = target: T1, Nuclear receptor subfamily 1 group I member 2 (Homo sapiens, UniProt O75469); assay: Transactivation of human PXR; assay type: ADME; conditions: human
T1 sequence (O75469 whole entry): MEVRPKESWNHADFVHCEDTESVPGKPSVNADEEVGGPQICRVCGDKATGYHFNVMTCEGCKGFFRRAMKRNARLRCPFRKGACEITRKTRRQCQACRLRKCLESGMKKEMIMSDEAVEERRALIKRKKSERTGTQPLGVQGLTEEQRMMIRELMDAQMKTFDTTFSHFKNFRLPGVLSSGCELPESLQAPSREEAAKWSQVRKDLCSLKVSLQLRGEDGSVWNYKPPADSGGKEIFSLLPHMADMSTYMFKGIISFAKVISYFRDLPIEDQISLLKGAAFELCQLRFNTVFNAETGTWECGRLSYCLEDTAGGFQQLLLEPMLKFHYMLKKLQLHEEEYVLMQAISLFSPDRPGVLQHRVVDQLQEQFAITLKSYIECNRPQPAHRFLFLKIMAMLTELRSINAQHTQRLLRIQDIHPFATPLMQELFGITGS
How it was run: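 Human PXR transactivation assay, with potency reported as EC20A and EC60A values.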

[2] = target: Cytochrome P450 2C19 (Homo sapiens, UniProt P33261); assay: Inhibition of human CYP2C19; assay type: ADME
[3] = Clearance in Beagle dog at 1 mg/kg, iv; assay type: ADME, organism-based, Canis lupus familiaris; conditions: in vivo
How it was run: (§1)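 Single IV (about 1 mg/kg) and oral (about 5 mg/kg) doses in rat, cynomolgus monkey and dog; CL, t1/2, Vss, Cmax, tmax, AUC and oral bioavailability F derived from plasma concentration-time data.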

[4] = Clearance in Sprague-Dawley rat at 1 mg/kg, iv after 4 hrs; assay type: ADME, organism-based; conditions: in vivo
How it was run: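 Male Sprague-Dawley rats given 1 mpk IV in PEG400/ethanol (90:10); blood sampled at 5 and 30 min and 1, 2 and 4 h post-dose; clearance from plasma profile.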

[5] = test system: Homo sapiens; assay: Toxicity in normal healthy human assessed as occurence of adverse events at 200 to 1200 mg, po, administered as single dose; assay type: organism-based; conditions: in vivo
How it was run: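 Human subjects received single oral doses of 200, 600, 800 or 1200 mg and were monitored for clinically significant adverse events.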

[6] = Clearance in Sprague-Dawley rat at 0.87 mg/kg, iv; assay type: ADME, organism-based; conditions: in vivo; how it was run: as §1
[7] = test system: Salmonella typhimurium; assay: Genotoxicity in Salmonella typhimurium TA100 at =<5000 ug/plate in presence of metabolic activators by Ames test; assay type: toxicity, organism-based; conditions: salmonella enterica subsp. enterica serovar typhimurium
How it was run: (§2)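 Bacterial reverse mutation (Ames) test, Salmonella typhimurium TA98 and TA100, up to 5000 µg/plate, with and without metabolic activation.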

[8] = target: Cytochrome P450 2C9 (Homo sapiens, UniProt P11712); assay: Inhibition of human CYP2C9; assay type: ADME
[9] = Protein binding in human plasma; assay type: ADME, cell-free; conditions: read-out: PPB (converted)
[10] = Lipophilicity, log D of the compound at pH 6.5; assay type: physicochemical; conditions: buffer
How it was run: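 LogD determined experimentally at pH 6.5.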

[11] = Half-life in Sprague-Dawley rat at 0.87 mg/kg, iv; assay type: ADME, organism-based; conditions: in vivo; how it was run: as §1
[12] = target: Cytochrome P450 3A4 (Homo sapiens, UniProt P08684); assay: Inhibition of human CYP3A4; assay type: ADME
[13] = Solubility of the compound at pH 8.5; assay type: physicochemical; conditions: buffer
[14] = Tmax in Sprague-Dawley rat at 4.4 mg/kg, po; assay type: ADME, organism-based; conditions: in vivo
[15] = Volume of distribution at steady state in cynomolgus monkey at 1 mg/kg, iv; assay type: ADME, organism-based, Macaca fascicularis; conditions: in vivo, read-out: Vdss
[16] = test system: CHO; assay: Genotoxicity in CHO cells at 1.4 mM after 3 hrs in presence of metabolic activators by micronucleus assay; assay type: toxicity, cell-based, Cricetulus griseus; conditions: chinese hamster, 1400 µM
How it was run: (§3)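 Cytokinesis-blocked micronucleus test in cultured CHO cells: up to 1.4 mM (500 µg/mL) for 3 h with metabolic activation, or up to 0.36 mM for 22.5 h without activation.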

[17] = Ssolubility of the compound at pH 7.3; assay type: physicochemical; conditions: buffer
[18] = test system: CHO; assay: Genotoxicity in CHO cells at up to 0.36 mM after 22.5 hrs in absence of metabolic activators by micronucleus assay; assay type: toxicity, cell-based, Cricetulus griseus; conditions: chinese hamster; how it was run: as §3
[19] = Half-life in cynomolgus monkey at 1 mg/kg, iv; assay type: ADME, organism-based, Macaca fascicularis; conditions: in vivo; how it was run: as §1
[20] = AUC in Sprague-Dawley rat at 4.4 mg/kg, po; assay type: ADME, organism-based; conditions: in vivo; how it was run: as §1
[21] = test system: Salmonella typhimurium; assay: Genotoxicity in Salmonella typhimurium TA100 at =<5000 ug/plate in absence of metabolic activators by Ames test; assay type: toxicity, organism-based; conditions: salmonella enterica subsp. enterica serovar typhimurium; how it was run: as §2
[22] = test system: Salmonella typhimurium; assay: Genotoxicity in Salmonella typhimurium TA98 at =<5000 ug/plate in presence of metabolic activators by Ames test; assay type: toxicity, organism-based; conditions: salmonella enterica subsp. enterica serovar typhimurium; how it was run: as §2
[23] = Tmax in cynomolgus monkey at 5 mg/kg, po; assay type: ADME, organism-based, Macaca fascicularis; conditions: in vivo
[24] = test system: Salmonella typhimurium; assay: Genotoxicity in Salmonella typhimurium TA98 at =<5000 ug/plate in absence of metabolic activators by Ames test; assay type: toxicity, organism-based; conditions: salmonella enterica subsp. enterica serovar typhimurium; how it was run: as §2
[25] = species on record: Canis familiaris; assay: Toxicity in dog assessed as occurence of convulsions; assay type: organism-based, Canis lupus familiaris; conditions: in vivo
[26] = Permeability across apical to basolateral side in human Caco2 cells at 3 uM; assay type: ADME, cell-based; conditions: Caco-2, read-out: permeability
How it was run: (§4)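 Caco-2 monolayer permeability at 3 µM, apical-to-basolateral and basolateral-to-apical, reported in nm/sec.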

[27] = Permeability across basolateral to apical side in human Caco2 cells at 3 uM; assay type: ADME, cell-based; conditions: Caco-2, read-out: permeability; how it was run: as §4
[28] = Cmax in dog in 12 month toxicology study; assay type: ADME, organism-based, Canis lupus familiaris; conditions: in vivo
[29] = Drug metabolism in dog liver microsomes assessed as CYP-mediated metabolism by measuring compound half life; assay type: ADME, Canis lupus familiaris
How it was run: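 Microsomal stability with NADPH (CYP-dependent) in rat, cynomolgus, dog and human microsomes; half-life in min.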

[30] = Tmax in Beagle dog at 5.2 mg/kg, po; assay type: ADME, organism-based, Canis lupus familiaris; conditions: in vivo

Chain of Cytochrome P450 2C19 (P33261 whole entry): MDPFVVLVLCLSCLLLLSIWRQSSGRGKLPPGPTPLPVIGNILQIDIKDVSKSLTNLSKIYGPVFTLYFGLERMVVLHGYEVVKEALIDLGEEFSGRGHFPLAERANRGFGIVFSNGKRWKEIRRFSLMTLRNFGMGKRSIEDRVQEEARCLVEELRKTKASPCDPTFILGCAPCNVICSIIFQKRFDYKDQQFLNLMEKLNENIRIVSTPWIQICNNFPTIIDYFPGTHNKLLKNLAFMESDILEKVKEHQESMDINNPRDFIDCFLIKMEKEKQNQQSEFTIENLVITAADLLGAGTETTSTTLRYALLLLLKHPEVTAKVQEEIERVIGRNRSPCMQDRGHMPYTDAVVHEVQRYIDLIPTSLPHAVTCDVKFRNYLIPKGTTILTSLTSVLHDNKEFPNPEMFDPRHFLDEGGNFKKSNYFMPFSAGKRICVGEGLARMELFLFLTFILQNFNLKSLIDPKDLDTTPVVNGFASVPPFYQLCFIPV
Chain of Cytochrome P450 2C9 (P11712 whole entry): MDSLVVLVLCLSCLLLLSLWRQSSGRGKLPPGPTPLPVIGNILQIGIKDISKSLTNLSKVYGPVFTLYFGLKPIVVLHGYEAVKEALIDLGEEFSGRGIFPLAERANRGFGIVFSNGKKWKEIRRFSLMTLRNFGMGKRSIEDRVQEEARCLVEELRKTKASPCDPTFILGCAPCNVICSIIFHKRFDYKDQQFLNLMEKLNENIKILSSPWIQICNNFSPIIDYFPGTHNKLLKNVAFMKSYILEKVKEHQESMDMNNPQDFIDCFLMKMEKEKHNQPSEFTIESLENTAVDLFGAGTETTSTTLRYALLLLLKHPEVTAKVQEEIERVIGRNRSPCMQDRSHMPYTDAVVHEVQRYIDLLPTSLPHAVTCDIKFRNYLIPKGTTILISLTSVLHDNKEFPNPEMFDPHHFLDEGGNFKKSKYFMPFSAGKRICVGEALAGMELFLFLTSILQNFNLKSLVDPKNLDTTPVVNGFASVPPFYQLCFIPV
Chain of Cytochrome P450 3A4 (P08684 whole entry): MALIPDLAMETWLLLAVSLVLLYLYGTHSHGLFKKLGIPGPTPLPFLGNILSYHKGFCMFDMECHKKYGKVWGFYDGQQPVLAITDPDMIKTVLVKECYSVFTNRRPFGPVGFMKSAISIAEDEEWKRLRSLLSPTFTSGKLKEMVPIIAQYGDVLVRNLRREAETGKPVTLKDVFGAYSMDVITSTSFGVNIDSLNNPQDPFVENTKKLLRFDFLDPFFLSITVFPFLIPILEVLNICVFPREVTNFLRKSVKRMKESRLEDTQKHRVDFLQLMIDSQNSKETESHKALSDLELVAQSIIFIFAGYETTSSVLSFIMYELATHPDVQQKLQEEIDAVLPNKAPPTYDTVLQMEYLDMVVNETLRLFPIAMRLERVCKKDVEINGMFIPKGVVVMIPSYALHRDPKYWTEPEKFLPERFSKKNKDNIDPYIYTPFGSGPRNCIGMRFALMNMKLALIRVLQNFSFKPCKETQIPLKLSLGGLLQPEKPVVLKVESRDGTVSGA

## CC1(C)OCCn2c1nc(C(=O)NCc1ccc(F)cc1)c(O)c2=O
[1]
  EC60: > 50 µM
[2]
  IC50: > 40 µM
[3]
  clearance: 2 mL/min/kg
[4]
  clearance: 9.6 mL/min/kg
[5]
  Activity: Non-Toxic
[6]
  clearance: 9.7 mL/min/kg
[7]
  Activity: Non-Toxic
[8]
  IC50: > 40 µM
[9]
  fraction unbound: 0.024
[10]
  logD: 2.02
[11]
  half-life: 4 h
[12]
  IC50: > 40 µM
[13]
  solubility: 234 µg/mL (≈ 674 µM)
[14]
  Tmax: 0.25 h
[15]
  Vd: 0.87 L/kg
[16]
  Activity: Non-Toxic
[17]
  solubility: 63 µg/mL (≈ 181 µM)
[18]
  Activity: Non-Toxic
[19]
  half-life: 6.5 h
[20]
  AUC: 19.1 µM·h
[21]
  Activity: Non-Toxic
[22]
  Activity: Non-Toxic
[23]
  Tmax: 0.25 h
[24]
  Activity: Non-Toxic
[25]
  Activity: Toxic
[26]
  Papp A→B at 3 µM: 33.4 ×10⁻⁶ cm/s
[27]
  Papp B→A at 3 µM: 24 ×10⁻⁶ cm/s
[28]
  Cmax at 12 month: ≥ 67 µg/mL
[29]
  half-life: 1.78 h
[30]
  Tmax: 0.25 h

Source: ChEMBL document CHEMBL4118197, “The discovery and preclinical evaluation of BMS-707035, a potent HIV-1 integrase strand transfer inhibitor” (Bioorg Med Chem Lett, 2018)
